ChEMBL document CHEMBL1143805, “Synthesis and antimicrobial activities of some novel 1,2,4-triazolo[3,4-b]-1,3,4-thiadiazoles and 1,2,4-triazolo[3,4-b]-1,3,4-thiadiazines carrying thioalkyl and sulphonyl phenoxy moieties” (2007)
≈ marks a conversion by molar mass, not a printed value.

Key:
Staphylococcus aureus = experiment: Antibacterial activity against Staphylococcus aureus ATCC 25923; assay type: functional; conditions: for MIC: Staphylococcus aureus, ATCC 25923
Procedure, shortened: (§1)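 MIC by serial dilution in Mueller-Hinton broth tubes, pH adjusted to 5.0 with phosphate buffer. A standardized bacterial suspension was inoculated and incubated 16-18 h at 37 °C, and MIC was read as the lowest concentration with no visible growth. Zones were also measured in agar wells on seeded plates, with compounds in DMSO and a DMSO control, triplicate plates, 37 °C for 3-4 days.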

Aspergillus fumigatus = experiment: Antifungal activity against Aspergillus fumigatus NCIM 902; assay type: functional; conditions: for MIC: Aspergillus fumigatus, NCIM 902
Talaromyces marneffei = experiment: Antifungal activity against Penicillium marneffei; assay type: functional; conditions: for MIC: Talaromyces marneffei
Procedure, shortened: (§2)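 Agar-well diffusion on Sabouraud agar at pH 5.7. Plates were lawned with a saline spore suspension (one loopful in 3 ml), decanted and dried 1 h at 37 °C. Compounds in DMSO went into punched wells, with a DMSO solvent control. Plates were run in triplicate and kept at 37 °C for 3-4 days, with inhibition-zone diameter as read-out.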

Trichophyton benhamiae = experiment: Antifungal activity against Trichophyton mentagrophytes; assay type: functional, Arthroderma benhamiae; conditions: for MIC: Trichophyton benhamiae; procedure, shortened: as §2
Klebsiella pneumoniae = experiment: Antibacterial activity against Klebsiella pneumoniae; assay type: functional; conditions: for MIC: Klebsiella pneumoniae; procedure, shortened: as §1
Escherichia coli = experiment: Antibacterial activity against Escherichia coli ATCC 25922; assay type: functional; conditions: for MIC: Escherichia coli, ATCC 25922; procedure, shortened: as §1
Aspergillus flavus = experiment: Antifungal activity against Aspergillus flavus NCIM 524; assay type: functional; conditions: for MIC: Aspergillus flavus, NCIM 524; procedure, shortened: as §2
Pseudomonas aeruginosa = experiment: Antibacterial activity against Pseudomonas aeruginosa ATCC 27853; assay type: functional; conditions: for MIC: Pseudomonas aeruginosa, ATCC 27853; procedure, shortened: as §1

| Compound | MIC (Staphylococcus aureus) | MIC (Aspergillus fumigatus) | MIC (Talaromyces marneffei) | MIC (Trichophyton benhamiae) | MIC (Klebsiella pneumoniae) | MIC (Escherichia coli) | MIC (Aspergillus flavus) | MIC (Pseudomonas aeruginosa) | inhibition zone (IZ) (Staphylococcus aureus) | inhibition zone (IZ) (Aspergillus fumigatus) | inhibition zone (IZ) (Talaromyces marneffei) | inhibition zone (IZ) (Trichophyton benhamiae) | inhibition zone (IZ) (Klebsiella pneumoniae) | inhibition zone (IZ) (Escherichia coli) | inhibition zone (IZ) (Aspergillus flavus) | inhibition zone (IZ) (Pseudomonas aeruginosa) |
| --- | --- | --- | --- | --- | --- | --- | --- | --- | --- | --- | --- | --- | --- | --- | --- | --- |
| CSc1ccc(OCc2nnc3sc(-c4cccc(Cl)c4Cl)nn23)cc1 | 6.25 µg/mL (≈ 14.8 µM) | 6.25 µg/mL (≈ 14.8 µM) | 6.25 µg/mL (≈ 14.8 µM) | 6.25 µg/mL (≈ 14.8 µM) | 6.25 µg/mL (≈ 14.8 µM) | 6.25 µg/mL (≈ 14.8 µM) | 6.25 µg/mL (≈ 14.8 µM) | 6.25 µg/mL (≈ 14.8 µM) | 16 mm | 16 mm | 16 mm | 16 mm | 16 mm | 16 mm | 16 mm | 16 mm |
| CCSc1ccc(OCc2nnc3sc(-c4ccccc4N)nn23)cc1 | 25 µg/mL (≈ 65.2 µM) | 25 µg/mL (≈ 65.2 µM) | 25 µg/mL (≈ 65.2 µM) | 25 µg/mL (≈ 65.2 µM) | 25 µg/mL (≈ 65.2 µM) | 25 µg/mL (≈ 65.2 µM) | 25 µg/mL (≈ 65.2 µM) | 25 µg/mL (≈ 65.2 µM) | <10 mm | <10 mm | <10 mm | <10 mm | <10 mm | <10 mm | <10 mm | <10 mm |
| O=C(O)c1cn(C2CC2)c2cc(N3CCNCC3)c(F)cc2c1=O [CIPROFLOXACIN] | 1.56 µg/mL (≈ 4.71 µM) | – | – | – | 6.25 µg/mL (≈ 18.9 µM) | – | – | – | 22 mm | – | – | – | 23 mm | 30 mm | – | 25 mm |
| CS(=O)(=O)c1ccc(OCc2nnc3n2N=C(c2ccc(Cl)cc2Cl)CS3)cc1 | 12.5 µg/mL (≈ 26.6 µM) | 12.5 µg/mL (≈ 26.6 µM) | 25 µg/mL (≈ 53.3 µM) | 12.5 µg/mL (≈ 26.6 µM) | 12.5 µg/mL (≈ 26.6 µM) | 12.5 µg/mL (≈ 26.6 µM) | 12.5 µg/mL (≈ 26.6 µM) | 12.5 µg/mL (≈ 26.6 µM) | 11 mm | 11 mm | <10 mm | 11 mm | 11 mm | 11 mm | 11 mm | 11 mm |
| CS(=O)(=O)c1ccc(OCc2nnc3n2N=C(c2ccc(Cl)cc2)CS3)cc1 | 25 µg/mL (≈ 57.5 µM) | 25 µg/mL (≈ 57.5 µM) | 25 µg/mL (≈ 57.5 µM) | 25 µg/mL (≈ 57.5 µM) | 25 µg/mL (≈ 57.5 µM) | 25 µg/mL (≈ 57.5 µM) | 25 µg/mL (≈ 57.5 µM) | 25 µg/mL (≈ 57.5 µM) | <10 mm | <10 mm | <10 mm | < 10 mm | <10 mm | <10 mm | <10 mm | <10 mm |
| CCSc1ccc(OCc2nnc3sc(-c4ccccc4Cl)nn23)cc1 | 25 µg/mL (≈ 62 µM) | 25 µg/mL (≈ 62 µM) | 25 µg/mL (≈ 62 µM) | 25 µg/mL (≈ 62 µM) | 25 µg/mL (≈ 62 µM) | 25 µg/mL (≈ 62 µM) | 25 µg/mL (≈ 62 µM) | 25 µg/mL (≈ 62 µM) | <10 mm | <10 mm | <10 mm | <10 mm | <10 mm | <10 mm | <10 mm | <10 mm |
| CS(=O)(=O)c1ccc(OCc2nnc3sc(-c4cccc(Cl)c4)nn23)cc1 | 12.5 µg/mL (≈ 29.7 µM) | 12.5 µg/mL (≈ 29.7 µM) | 25 µg/mL (≈ 59.4 µM) | 12.5 µg/mL (≈ 29.7 µM) | 12.5 µg/mL (≈ 29.7 µM) | 12.5 µg/mL (≈ 29.7 µM) | 12.5 µg/mL (≈ 29.7 µM) | 12.5 µg/mL (≈ 29.7 µM) | 11 mm | 11 mm | <10 mm | 11 mm | 11 mm | 11 mm | 11 mm | 11 mm |
| CS(=O)(=O)c1ccc(OCc2nnc3n2N=C(c2ccc(O)c(C(N)=O)c2)CS3)cc1 | 12.5 µg/mL (≈ 27.2 µM) | 12.5 µg/mL (≈ 27.2 µM) | 25 µg/mL (≈ 54.4 µM) | 12.5 µg/mL (≈ 27.2 µM) | 12.5 µg/mL (≈ 27.2 µM) | 12.5 µg/mL (≈ 27.2 µM) | 12.5 µg/mL (≈ 27.2 µM) | 12.5 µg/mL (≈ 27.2 µM) | 11 mm | 11 mm | <10 mm | 11 mm | 11 mm | 11 mm | 11 mm | 11 mm |
| CCSc1ccc(OCc2nnc3sc(-c4ccc(C)cc4)nn23)cc1 | 6.25 µg/mL (≈ 16.3 µM) | 25 µg/mL (≈ 65.4 µM) | 6.25 µg/mL (≈ 16.3 µM) | 25 µg/mL (≈ 65.4 µM) | 6.25 µg/mL (≈ 16.3 µM) | 6.25 µg/mL (≈ 16.3 µM) | 25 µg/mL (≈ 65.4 µM) | 6.25 µg/mL (≈ 16.3 µM) | 16 mm | <10 mm | 16 mm | <10 mm | 16 mm | 16 mm | <10 mm | 16 mm |
| CS(=O)(=O)c1ccc(OCc2nnc3sc(Cc4ccccc4)nn23)cc1 | 12.5 µg/mL (≈ 31.2 µM) | 12.5 µg/mL (≈ 31.2 µM) | 25 µg/mL (≈ 62.4 µM) | 12.5 µg/mL (≈ 31.2 µM) | 12.5 µg/mL (≈ 31.2 µM) | 12.5 µg/mL (≈ 31.2 µM) | 12.5 µg/mL (≈ 31.2 µM) | 12.5 µg/mL (≈ 31.2 µM) | 11 mm | 11 mm | <10 mm | 11 mm | 11 mm | 11 mm | 11 mm | 11 mm |
| CCSc1ccc(OCc2nnc3sc(-c4ccccc4O)nn23)cc1 | 25 µg/mL (≈ 65 µM) | 25 µg/mL (≈ 65 µM) | 25 µg/mL (≈ 65 µM) | 25 µg/mL (≈ 65 µM) | 25 µg/mL (≈ 65 µM) | 25 µg/mL (≈ 65 µM) | 25 µg/mL (≈ 65 µM) | 25 µg/mL (≈ 65 µM) | <10 mm | <10 mm | <10 mm | <10 mm | <10 mm | <10 mm | <10 mm | <10 mm |
| CSc1ccc(OCc2nnc3n2N=C(c2ccc(Cl)cc2)CS3)cc1 | 6.25 µg/mL (≈ 15.5 µM) | 6.25 µg/mL (≈ 15.5 µM) | 6.25 µg/mL (≈ 15.5 µM) | 6.25 µg/mL (≈ 15.5 µM) | 6.25 µg/mL (≈ 15.5 µM) | 6.25 µg/mL (≈ 15.5 µM) | 6.25 µg/mL (≈ 15.5 µM) | 6.25 µg/mL (≈ 15.5 µM) | 16 mm | 16 mm | 16 mm | 16 mm | 16 mm | 16 mm | 16 mm | 16 mm |

Continued, in another order:

| MIC (Staphylococcus aureus) | MIC (Aspergillus fumigatus) | MIC (Talaromyces marneffei) | MIC (Trichophyton benhamiae) | MIC (Klebsiella pneumoniae) | MIC (Escherichia coli) | MIC (Aspergillus flavus) | MIC (Pseudomonas aeruginosa) | Compound | inhibition zone (IZ) (Staphylococcus aureus) | inhibition zone (IZ) (Aspergillus fumigatus) | inhibition zone (IZ) (Talaromyces marneffei) | inhibition zone (IZ) (Trichophyton benhamiae) | inhibition zone (IZ) (Klebsiella pneumoniae) | inhibition zone (IZ) (Escherichia coli) | inhibition zone (IZ) (Aspergillus flavus) | inhibition zone (IZ) (Pseudomonas aeruginosa) |
| --- | --- | --- | --- | --- | --- | --- | --- | --- | --- | --- | --- | --- | --- | --- | --- | --- |
| 6.25 µg/mL (≈ 17 µM) | 6.25 µg/mL (≈ 17 µM) | 6.25 µg/mL (≈ 17 µM) | 6.25 µg/mL (≈ 17 µM) | 6.25 µg/mL (≈ 17 µM) | 6.25 µg/mL (≈ 17 µM) | 6.25 µg/mL (≈ 17 µM) | 6.25 µg/mL (≈ 17 µM) | CSc1ccc(OCc2nnc3sc(Cc4ccccc4)nn23)cc1 | 16 mm | 16 mm | 16 mm | 16 mm | 16 mm | 16 mm | 16 mm | 16 mm |
| 25 µg/mL (≈ 64.3 µM) | 25 µg/mL (≈ 64.3 µM) | 25 µg/mL (≈ 64.3 µM) | 25 µg/mL (≈ 64.3 µM) | 25 µg/mL (≈ 64.3 µM) | 25 µg/mL (≈ 64.3 µM) | 25 µg/mL (≈ 64.3 µM) | 25 µg/mL (≈ 64.3 µM) | CSc1ccc(OCc2nnc3sc(-c4ccccc4Cl)nn23)cc1 | <10 mm | <10 mm | <10 mm | <10 mm | <10 mm | <10 mm | <10 mm | <10 mm |
| 6.25 µg/mL (≈ 17.6 µM) | 6.25 µg/mL (≈ 17.6 µM) | 6.25 µg/mL (≈ 17.6 µM) | 6.25 µg/mL (≈ 17.6 µM) | 6.25 µg/mL (≈ 17.6 µM) | 6.25 µg/mL (≈ 17.6 µM) | 6.25 µg/mL (≈ 17.6 µM) | 6.25 µg/mL (≈ 17.6 µM) | CSc1ccc(OCc2nnc3sc(-c4ccccc4)nn23)cc1 | 16 mm | 16 mm | 16 mm | 16 mm | 16 mm | 16 mm | 16 mm | 16 mm |
| 6.25 µg/mL (≈ 17 µM) | 6.25 µg/mL (≈ 17 µM) | 6.25 µg/mL (≈ 17 µM) | 6.25 µg/mL (≈ 17 µM) | 6.25 µg/mL (≈ 17 µM) | 6.25 µg/mL (≈ 17 µM) | 6.25 µg/mL (≈ 17 µM) | 6.25 µg/mL (≈ 17 µM) | CCSc1ccc(OCc2nnc3sc(-c4ccccc4)nn23)cc1 | 16 mm | 16 mm | 16 mm | 16 mm | 16 mm | 16 mm | 16 mm | 16 mm |
| 6.25 µg/mL (≈ 16.9 µM) | 6.25 µg/mL (≈ 16.9 µM) | 6.25 µg/mL (≈ 16.9 µM) | 6.25 µg/mL (≈ 16.9 µM) | 6.25 µg/mL (≈ 16.9 µM) | 6.25 µg/mL (≈ 16.9 µM) | 6.25 µg/mL (≈ 16.9 µM) | 6.25 µg/mL (≈ 16.9 µM) | CSc1ccc(OCc2nnc3sc(-c4ccc(N)cc4)nn23)cc1 | 16 mm | 16 mm | 16 mm | 16 mm | 16 mm | 16 mm | 16 mm | 16 mm |
